For twelve molecules, MIC results are on record in ChEMBL document CHEMBL1158823, “Extraction, hemisynthesis, and synthesis of canthin-6-one analogues. Evaluation of their antifungal activities” (2005).

Values after ≈ are worked out from the molar mass of the structure shown.

Assay type in all cases: functional
In one assay the test system is Candida albicans. Nature of the assay: Antifungal activity against Candida albicans ATCC 10231. In outline: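 Bioautographic assay against Candida albicans CIP 4872 (also listed as ATCC 10231 and NIH 3147), with the minimal inhibitory concentration (MIC) estimated.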
Another assay deals with Cryptococcus neoformans. Nature of the assay: Antifungal activity against Cryptococcus neoformans H99. The gist of the method:
(§1)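 Bioautographic assay, with the minimal inhibitory concentration (MIC) estimated from it.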

The subject of another assay is Saccharomyces cerevisiae. Nature of the assay: Antifungal activity against Saccharomyces cerevisiae ATCC 26.01. The gist of the method:
as §1

The test system of assay [1] is Trichophyton mentagrophytes. The assay is described as follows: Antifungal activity against Trichophyton mentagrophytes var. interdigitale CPCM 06.99. In outline:
as §1

The next assay deals with Aspergillus fumigatus. The assay is described as follows: Antifungal activity against Aspergillus fumigatus 04-486. In outline:
as §1

Broadly, the MIC is the least concentration at which growth counts as inhibited. Regarding `O=c1ccc2c3c(cc[n+]2[O-])c2ccccc2n13`, the MIC is greater than 200 µM in the assay with Candida albicans (read-out: MIC); greater than 200 µM with Cryptococcus neoformans (var grubii H99, read-out: MIC); 53 µM (≈ 12.5 µg/mL) in the assay on Saccharomyces cerevisiae (read-out: MIC); greater than 200 µM in assay [1]; greater than 200 µM in the assay on Aspergillus fumigatus.
As to `COc1ccc2c(c1)c1ccnc3ccc(=O)n2c31`, the MIC with Candida albicans (read-out: MIC) is 100 µM (≈ 25 µg/mL); in the assay with Cryptococcus neoformans (var grubii H99, read-out: MIC), 200 µM (≈ 50.1 µg/mL); with Saccharomyces cerevisiae (read-out: MIC), 50 µM (≈ 12.5 µg/mL); in assay [1], greater than 200 µM; in the assay with Aspergillus fumigatus it was greater than 200 µM.
As for `O=c1ccc2c3c(cc[n+]2CCBr)c2ccccc2n13`, the MIC with Candida albicans (read-out: MIC) was greater than 200 µM; in the assay with Cryptococcus neoformans (var grubii H99, read-out: MIC), greater than 200 µM; in the assay with Saccharomyces cerevisiae (read-out: MIC) it was 7.7 µM; in assay [1], greater than 200 µM; against Aspergillus fumigatus, greater than 200 µM.
As to `COc1c2c(c3ccc(=O)oc3c1/C=C\C(C)(C)O)OC(C)(C)C=C2`, the MIC in the assay on Candida albicans (read-out: MIC) is 146 µM (≈ 50 µg/mL); with Cryptococcus neoformans (var grubii H99, read-out: MIC), greater than 200 µM; in the assay with Saccharomyces cerevisiae (read-out: MIC) it was greater than 200 µM; in the assay on Aspergillus fumigatus, greater than 200 µM.
For `O=c1ccc2nccc3c4ccc(F)cc4n1c23`, the MIC against Candida albicans, in the assay on Cryptococcus neoformans (var grubii H99) and against Saccharomyces cerevisiae was 13.1 µM (≈ 3.12 µg/mL) each time.
On to `Cc1cc2c3ccccc3n3c(=O)ccc(n1)c23`, for which the MIC in the assay with Candida albicans, against Cryptococcus neoformans (var grubii H99) and in the assay with Saccharomyces cerevisiae was greater than 200 µM each time.
Consider `CCCC[n+]1ccc2c3ccccc3n3c(=O)ccc1c23`, for which the MIC with Candida albicans (read-out: MIC) is 124 µM; in the assay with Cryptococcus neoformans (var grubii H99, read-out: MIC), greater than 200 µM; in the assay with Saccharomyces cerevisiae (read-out: MIC), 124 µM; in assay [1], greater than 200 µM; in the assay with Aspergillus fumigatus, greater than 200 µM.
Regarding `Nc1cc(=O)n2c3ccccc3c3ccnc1c32`, the MIC with Candida albicans (read-out: MIC) was 53.2 µM (≈ 12.5 µg/mL); in the assay on Cryptococcus neoformans (var grubii H99, read-out: MIC) it was 106 µM (≈ 24.9 µg/mL); with Saccharomyces cerevisiae (read-out: MIC), 53.2 µM (≈ 12.5 µg/mL); in assay [1], 106 µM (≈ 24.9 µg/mL); against Aspergillus fumigatus, greater than 200 µM.
Take `COc1cc2nccc3c4ccccc4n(c1=O)c23` [5-METHOXYCANTHINONE]: the MIC in the assay with Candida albicans (read-out: MIC) is greater than 200 µM; with Cryptococcus neoformans (var grubii H99, read-out: MIC) it was 50 µM (≈ 12.5 µg/mL); in the assay on Saccharomyces cerevisiae (read-out: MIC), 50 µM (≈ 12.5 µg/mL); in assay [1] it was 6.3 µM (≈ 1.58 µg/mL); against Aspergillus fumigatus, 50 µM (≈ 12.5 µg/mL).
Consider `COc1c2c(c3ccc(=O)oc3c1/C=C/C(C)(C)O)OC(C)(C)C=C2` [AVICENNOL], for which the MIC with Candida albicans (read-out: MIC) is 146 µM (≈ 50 µg/mL); with Cryptococcus neoformans (var grubii H99, read-out: MIC), greater than 200 µM; with Saccharomyces cerevisiae (read-out: MIC) it was greater than 200 µM; with Aspergillus fumigatus it was greater than 200 µM.
Take `O=c1ccc2nccc3c4ccccc4n1c23` [CANTHIN-6-ONE]: the MIC in the assay with Candida albicans (read-out: MIC) worked out at 56.8 µM (≈ 12.5 µg/mL); in the assay on Cryptococcus neoformans (var grubii H99, read-out: MIC), 14.2 µM (≈ 3.13 µg/mL); in the assay with Saccharomyces cerevisiae (read-out: MIC), 14.2 µM (≈ 3.13 µg/mL); in assay [1], 7.1 µM (≈ 1.56 µg/mL); with Aspergillus fumigatus, 14.2 µM (≈ 3.13 µg/mL).
`CC(=O)N1CCN(c2ccc(OCC3COC(Cn4ccnc4)(c4ccc(Cl)cc4Cl)O3)cc2)CC1` (centres undefined) [KETOCONAZOLE]: the minimal inhibitory concentration (MIC) came out at 2.9 µM (≈ 1.54 µg/mL) in the assay with Candida albicans (read-out: MIC); 5.9 µM (≈ 3.14 µg/mL) in the assay on Cryptococcus neoformans (var grubii H99, read-out: MIC); 5.9 µM (≈ 3.14 µg/mL) in the assay with Saccharomyces cerevisiae (read-out: MIC); 23.5 µM (≈ 12.5 µg/mL) in assay [1]; 94.2 µM (≈ 50.1 µg/mL) against Aspergillus fumigatus.
